Results from ChEMBL document CHEMBL3046103, “Antifungal synergistic effect of scopoletin, a hydroxycoumarin isolated from Melia azedarach L. fruits” (J Agric Food Chem, 2005).

Experiments:
Fusarium verticillioides [1] = assay: Antifungal activity against Fusarium verticillioides assessed as growth inhibition by broth microdilution method
Fusarium incarnatum [2] = assay: Antifungal activity against Fusarium incarnatum assessed as growth inhibition at 1 mg/mL by broth microdilution method; format: functional; conditions: read-out: GI
Fusarium incarnatum [3] = assay: Antifungal activity against Fusarium incarnatum assessed as growth inhibition by broth microdilution method; format: functional, organism-based
Fusarium verticillioides [4] = assay: Antifungal activity against Fusarium verticillioides assessed as growth inhibition at 1 mg/mL by broth microdilution method; format: functional
How it was run: (§1)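 F. verticillioides strain M-7075, a maize isolate, was kept as a monosporic culture on V8 juice medium. Four-day-old spores were suspended at 10^5 spores/mL in glucose-mineral salts medium. Compound in filter-sterilized DMSO (final ≤2-4%) was tested at 0.10–1.70 mg/mL, in duplicate, alongside DMSO and untreated controls. Germination relative to control mycelial growth (100%) was scored visually by inverted microscope. MIC was the lowest concentration giving complete inhibition, and IC50 came from probit analysis.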

Fusarium [5] = assay: Antifungal activity against Fusarium fusiformis assessed as growth inhibition by broth microdilution method; format: functional, organism-based
Fusarium verticillioides [6] = assay: Antifungal activity against Fusarium verticillioides assessed as growth inhibition by broth microdilution method; format: functional, organism-based
How it was run: as §1

Fusarium [7] = assay: Antifungal activity against Fusarium fusiformis assessed as growth inhibition at 1 mg/mL by broth microdilution method; format: functional

COc1cc(C2OCC3C(c4ccc(O)c(OC)c4)OCC23)ccc1O (racemic) [(+/-)-PINORESINOL]
MIC (Fusarium verticillioides [1]): 1000 µg/mL

COc1cc(/C=C/C=O)ccc1O [CONIFERYL ALDEHYDE]
MIC (Fusarium verticillioides [1]): 400 µg/mL

COc1cc2ccc(=O)oc2cc1O [SCOPOLETIN]
inhibition of growth at 1000 µg/mL (Fusarium incarnatum [2]): 66.2% | IC50 (Fusarium incarnatum [3]): 470 µg/mL | inhibition at 1000 µg/mL (Fusarium verticillioides [4]): 90% | IC50 (Fusarium [5]): 820 µg/mL | IC50 (Fusarium verticillioides [6]): 730 µg/mL | MIC (Fusarium verticillioides [6]): 1500 µg/mL | inhibition at 1000 µg/mL (Fusarium [7]): 51.8%

COc1cc(C=O)ccc1O [VANILLIN]
MIC (Fusarium verticillioides [1]): 600 µg/mL
